Test results from ChEMBL document CHEMBL3774312, “5-Substituted 3-isopropyl-7-[4-(2-pyridyl)benzyl]amino-1(2)H-pyrazolo[4,3-d]pyrimidines with anti-proliferative activity as potent and selective inhibitors of cyclin-dependent kinases” (Eur J Med Chem, 2016).
Active and inactive are the calls of the source. The rule behind the calls is not given here.

Tests used:
[1] = target: Cyclin-dependent kinase 2 (Homo sapiens) (UniProt P24941); assay: Inhibition of CDK2 in human G361 cells assessed as reduction in phosphorylation of RNA polymerase 2 at C-terminus at 0.1 to 1 uM incubated for 24 hrs by immunoblotting analysis; type: cell-based; settings: G-361
Outline: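 Treated G361 cells were lysed in Laemmli buffer, run on SDS-PAGE and blotted to nitrocellulose. Blots were probed overnight with antibodies to RNA polymerase II phosphorylated at S5 and S2, and to total RNA polymerase II (ARNA-3). Peroxidase secondaries were then applied and signal was detected by ECL with a CCD camera.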

[2] = target: Calcium/calmodulin-dependent protein kinase kinase 2 (Homo sapiens) (UniProt Q96RR4); assay: Inhibition of recombinant CAMKKB (unknown origin) assessed as residual activity at 1 uM relative to control
Calcium/calmodulin-dependent protein kinase kinase 2 (Homo sapiens), sequence (Q96RR4 2-588 limits assumed): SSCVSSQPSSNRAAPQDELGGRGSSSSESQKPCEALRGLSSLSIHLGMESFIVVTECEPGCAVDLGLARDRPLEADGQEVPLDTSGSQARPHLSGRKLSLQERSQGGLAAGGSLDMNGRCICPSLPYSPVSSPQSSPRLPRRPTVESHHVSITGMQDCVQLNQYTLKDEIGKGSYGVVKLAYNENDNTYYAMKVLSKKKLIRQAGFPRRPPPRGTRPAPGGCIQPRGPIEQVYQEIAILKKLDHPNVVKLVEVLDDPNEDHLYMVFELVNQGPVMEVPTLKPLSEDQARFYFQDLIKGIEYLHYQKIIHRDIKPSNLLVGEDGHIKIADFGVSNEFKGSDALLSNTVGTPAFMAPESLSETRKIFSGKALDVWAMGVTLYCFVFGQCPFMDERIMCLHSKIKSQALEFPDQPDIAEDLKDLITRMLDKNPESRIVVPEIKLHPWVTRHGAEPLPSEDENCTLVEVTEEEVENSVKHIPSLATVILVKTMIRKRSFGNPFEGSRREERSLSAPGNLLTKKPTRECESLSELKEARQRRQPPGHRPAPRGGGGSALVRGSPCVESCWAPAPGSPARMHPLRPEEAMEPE

[3] = target: Dual specificity tyrosine-phosphorylation-regulated kinase 1A (Homo sapiens) (UniProt Q13627); assay: Inhibition of recombinant DYRK1A (unknown origin) assessed as residual activity at 1 uM relative to control
[4] = Cell cycle arrest in BrdU pulse-labelled human HCT116 cells assessed as accumulation at late S phase at 125 to 500 nM after 24 hrs by propidium iodide staining based flow cytometry; type: functional; settings: HCT-116
MCF7 = assay: Cell cycle arrest in BrdU pulse-labelled human MCF7 cells assessed as decrease in cells at S phase at 8 to 250 nM after 24 hrs by propidium iodide staining based flow cytometry; type: functional
G-361 = assay: Induction of apoptosis in human G361 cells assessed as caspase3 activation using Ac-DEVD-AMC as substrate at IC50 preincubated for 24 hrs followed by substrate addition measured after 3 hrs by fluorescence assay; type: functional, cell-based
[5] = target: Dual specificity protein kinase TTK (Homo sapiens) (UniProt P33981); assay: Inhibition of recombinant TTK (unknown origin) assessed as residual activity at 1 uM relative to control
Dual specificity protein kinase TTK (Homo sapiens), sequence (P33981 whole entry): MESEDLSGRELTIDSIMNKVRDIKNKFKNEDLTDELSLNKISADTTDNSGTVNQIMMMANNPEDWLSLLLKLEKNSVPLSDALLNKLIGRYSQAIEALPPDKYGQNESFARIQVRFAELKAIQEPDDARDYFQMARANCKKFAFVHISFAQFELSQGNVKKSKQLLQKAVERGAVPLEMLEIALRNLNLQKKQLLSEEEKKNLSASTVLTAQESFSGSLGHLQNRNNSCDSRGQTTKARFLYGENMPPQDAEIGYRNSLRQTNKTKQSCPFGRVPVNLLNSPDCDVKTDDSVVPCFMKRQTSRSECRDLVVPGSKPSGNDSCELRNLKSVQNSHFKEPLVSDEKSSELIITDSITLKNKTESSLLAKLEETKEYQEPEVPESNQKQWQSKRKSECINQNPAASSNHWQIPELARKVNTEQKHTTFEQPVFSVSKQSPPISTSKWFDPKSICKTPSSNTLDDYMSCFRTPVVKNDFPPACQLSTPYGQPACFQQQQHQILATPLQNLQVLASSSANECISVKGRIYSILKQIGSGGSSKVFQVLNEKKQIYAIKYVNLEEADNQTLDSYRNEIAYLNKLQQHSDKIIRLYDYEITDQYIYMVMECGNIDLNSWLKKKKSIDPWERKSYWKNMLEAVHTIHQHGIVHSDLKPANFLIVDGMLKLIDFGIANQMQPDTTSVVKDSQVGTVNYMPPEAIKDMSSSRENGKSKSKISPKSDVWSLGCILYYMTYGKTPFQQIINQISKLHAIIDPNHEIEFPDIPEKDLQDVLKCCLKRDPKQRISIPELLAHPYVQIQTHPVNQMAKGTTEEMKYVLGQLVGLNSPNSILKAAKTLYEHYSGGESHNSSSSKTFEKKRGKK

[6] = target: Proto-oncogene tyrosine-protein kinase Src (Homo sapiens) (UniProt P12931); assay: Inhibition of recombinant SRC (unknown origin) assessed as residual activity at 1 uM relative to control
Proto-oncogene tyrosine-protein kinase Src (Homo sapiens), sequence (P12931 2-536 limits assumed): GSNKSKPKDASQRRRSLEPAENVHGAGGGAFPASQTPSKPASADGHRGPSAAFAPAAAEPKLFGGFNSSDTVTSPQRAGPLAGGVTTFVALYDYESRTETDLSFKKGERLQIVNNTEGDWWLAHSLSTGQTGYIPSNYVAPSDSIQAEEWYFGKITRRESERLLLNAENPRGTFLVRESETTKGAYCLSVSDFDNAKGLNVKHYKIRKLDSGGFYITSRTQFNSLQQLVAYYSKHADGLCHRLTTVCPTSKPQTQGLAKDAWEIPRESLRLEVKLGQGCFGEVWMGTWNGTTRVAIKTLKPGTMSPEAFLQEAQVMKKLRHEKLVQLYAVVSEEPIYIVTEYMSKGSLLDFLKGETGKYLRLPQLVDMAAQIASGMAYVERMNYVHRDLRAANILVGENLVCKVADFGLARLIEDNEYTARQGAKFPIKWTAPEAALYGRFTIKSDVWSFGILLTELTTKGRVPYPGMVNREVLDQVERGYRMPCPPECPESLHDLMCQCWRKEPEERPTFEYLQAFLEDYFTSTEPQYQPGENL

[7] = target: Casein kinase II (Homo sapiens) (UniProt P67870+P68400+P19784); assay: Inhibition of recombinant CK2 (unknown origin) assessed as residual activity at 1 uM relative to control; type: protein-complex assay
[8] = target: Protein kinase C alpha type (Homo sapiens) (UniProt P17252); assay: Inhibition of recombinant PKCalpha (unknown origin) assessed as residual activity at 1 uM relative to control
[9] = target: Mitogen-activated protein kinase 14 (Homo sapiens) (UniProt Q16539); assay: Inhibition of recombinant p38alpha MAP kinase (unknown origin) assessed as residual activity at 1 uM relative to control
Mitogen-activated protein kinase 14 (Homo sapiens), sequence (Q16539 whole entry): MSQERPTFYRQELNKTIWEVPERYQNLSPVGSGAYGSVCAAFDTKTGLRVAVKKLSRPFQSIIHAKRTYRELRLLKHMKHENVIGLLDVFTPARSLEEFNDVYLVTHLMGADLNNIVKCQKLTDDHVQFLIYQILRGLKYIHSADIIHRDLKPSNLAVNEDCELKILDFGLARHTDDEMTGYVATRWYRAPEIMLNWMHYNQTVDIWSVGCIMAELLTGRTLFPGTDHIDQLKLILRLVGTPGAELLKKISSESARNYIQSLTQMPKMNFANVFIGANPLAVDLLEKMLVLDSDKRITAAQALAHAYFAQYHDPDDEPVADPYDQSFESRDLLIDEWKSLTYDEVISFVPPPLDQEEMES

SMILES: CC(O)CNc1nc(NCc2ccc(-c3ccccn3)cc2)c2[nH]nc(C(C)C)c2n1 (stereo unspecified)
- inhibition [1]: Active
- Activity [2]: 49%
- Activity [3]: 60%
- Activity [4]: Active
- Activity (MCF7): Active
- Activity (G-361): Active
- Activity [5]: 79%
- Activity [6]: 88%
- Activity [7]: 89%
- Activity [8]: > 100%
- Activity [9]: > 100%
